Experimental data from ChEMBL document CHEMBL1121392, “Synthesis and antiarrhythmic properties of some 5-benzamido-2-methyl-trans-decahydroisoquinolines” (J Med Chem, 1980).

Columns and labels:
[1] = species: Mus musculus; experiment: Antiarrhythmic potency in female roswell park white mice using chloroform-induced ventricular fibrillation assay; type: functional; details: Heart
[2] = Compound was evaluated for acute toxicity (24 h) in female roswell park white mice given intraperitoneally; type: organism-based; details: mouse, in vivo, ip
Procedure, shortened: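 Female Roswell Park (ICR) mice, about 15–25 g, dosed intraperitoneally in groups of at least ten. At least three dose levels were spaced logarithmically at intervals of 0.1 or less. Deaths were scored at 24 h.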

[3] = Ratio of lethal dose to that of effective dose in mice; type: ADME, organism-based; details: mouse, in vivo

Structure (SMILES) | ED50 [1] [µmol/kg] | LD50 at 24 h [2] [µmol/kg] | therapeutic index (LD50/ED50) [3]
Cc1ccc(C(=O)NC2CCCC3CN(C)CCC32)cc1 (stereo not given) | 110 | 803 | 7.3
CN1CCC2C(CCCC2NC(=O)c2ccc(Cl)c(Cl)c2)C1 (stereo not given) | 32 | 630 | 19.6
CN1CCC2C(CCCC2NC(=O)c2ccc(Cl)cc2)C1 (stereo not given) | 49 | 929 | 19
CN1CCC2C(CCCC2NC(=O)c2ccc([N+](=O)[O-])cc2)C1 (stereo not given) | 95 | 1100 | 11.7
C=C[C@H]1CN2CC[C@H]1C[C@@H]2[C@@H](O)c1ccnc2ccc(OC)cc12 [QUINIDINE] | 122 | 524 | 
CN1CCC2C(CCCC2NC(=O)c2ccc(Cl)cc2Cl)C1 (stereo not given) | 88 | 624 | 7.1
CN1CCC2C(CCCC2NC(=O)c2cccc(Cl)c2)C1 (stereo not given) | 73 | 613 | 8.36
CN1CCC2C(CCCC2NC(=O)c2ccc(F)cc2)C1 (stereo not given) | 110 | 992 | 9
CN1CCC2C(CCCC2NC(=O)c2ccccc2)C1 (stereo not given) | 101 | 866 | 8.58
CN1CCC2C(CCCC2NC(=O)c2ccc(C(F)(F)F)cc2)C1 (stereo not given) | 48 | 661 | 13.6
COc1ccc(C(=O)NC2CCCC3CN(C)CCC32)cc1 (stereo not given) | 109 | 1140 | 10.4
COc1cc(C(=O)NC2CCCC3CN(C)CCC32)cc(OC)c1OC (stereo not given) | 25 | 610 | 24
